T cruzi repl = T. cruzi replication inhibition | T. cruzi beta-gal in NIH3T3, luminescence, 90 h | inhibition, % (concentration not given with the values) | 1.4% of 300,000 active | AID 1885;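 active = mean inhibition across valid replicates above about 55%, limit read from the data; inconclusive = mean below that limit but half or more replicates reach it; inactive = mean below it, under half of replicates reach it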;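 also: signal also drops with host cell toxicity which is not excluded here; 0% = plate median of DMSO wells and 100% = zero luminescence signal; higher percent means less beta-gal luminescence so fewer parasites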
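assay system = mouse NIH/3T3 fibroblasts infected with β-gal-expressing T. cruzi Tulahuen C4 | input = 5,000 NIH/3T3 host cells per well | buffer or medium = DMEM plus 2% FBS | timing = 3 h host attachment, then at least 90 h co-culture | measured by = GalScreen luminescence, 60 min | evaluation = luminescence reflecting intracellular parasite burden, expressed as percent inhibition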
CSC inhib = blocks cancer stem cells. cancer stem cell-like cells viability, luminescence. inhibition, % at 7.5 µM. 1.1% of 300,000 active. AID 2717; in the data active = inhibition above about 75%; inconclusive = no clear call, values can overlap the other calls; tested in HMLE shEcad cells
SKKanGAS inh = inhibitors of SKKanGAS S. pyogenes growth in kanamycin (SK-promoter or general growth effect). inhibition, % at 7.5 µM. 1.3% of 300,000 active. BacTiter-Glo, 6 h. AID 1662;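 active = mean replicate score, as percent of positive control median, at least 50; inconclusive = mean below 50 but one replicate at or above 50; inactive = mean and every replicate below 50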;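 also: strain carries kanamycin resistance gene driven by streptokinase promoter and grows in 40 µg/ml kanamycin; loss of luminescence reflects streptokinase promoter inhibition or plain growth inhibition; 0% = median of DMSO wells and 100% = positive control at its reference dose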
Mdm2 MdmX PPI = human Mdm2/MdmX binding inhibition; SaOS-2 split-luciferase Mdm2/MdmX complementation, luminescence; inhibition, % at 8 µM; AID 485346; O15151+Q00987; 3% of 330,000 active;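 active = inhibition of at least 50% at 8 µM in the primary screen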
aSyn 5UTR inh = 5' untranslated region of α-synuclein, MLPCN primary screen | alpha-synuclein 5'UTR reporter, inhibitor activity | inhibition, % (tested at 7.5 µM) | 0.82% of 300,000 active; in the data active = inhibition above about 60%; inconclusive = no clear call, values can overlap the other calls;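 also: H4 neuroglioblastoma cells stably carrying SNCA 5'UTR luciferase fusion; 0% = DMSO wells and 100% = positive control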
Mdm2-MdmX conf = confirmation of human Mdm2/MdmX interaction inhibitors. shares compounds with Mdm2 MdmX PPI. Mdm2-MdmX binding, luminescent assay. inhibition, % at 8 µM. 55% of 10,000 active; in the data active = inhibition above about 40%
Full FLuc ctr = counter-screen for Mdm2/MdmX inhibitors: full-length luciferase | shares compounds with Mdm2 MdmX PPI | SaOS-2 full-length luciferase counterscreen, luminescence | inhibition, % at 8 µM | 77% of 6,200 active | AID 504607;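 active = mean inhibition at 8 µM reaching about 37%, which flags the compound as non-specific, limit read from the data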;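 also: p53-null SaOS-2 cells with luciferase driven by a doxycycline-inducible promoter; compound on cells about two nights before reading with doxycycline added after day one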
* marks the source's active call; other numbers are inactive results; ? = inconclusive; / = no result shown. Only some compounds are listed: those with a hit (about 5.4% of all), similar ones and a draw of the others.

SMILES	T cruzi repl	CSC inhib	SKKanGAS inh	Mdm2 MdmX PPI	aSyn 5UTR inh	Mdm2-MdmX conf	Full FLuc ctr
COc1ccc2cc(C(N)=O)c(=Nc3ccc(C)cc3)oc2c1	-4	0	22	54*	-62	46*	35
COc1ccc(NC(C)=O)cc1NC(=O)CSc1nnc(C2CCCCC2)n1N	-10	-16	-2	24	-16	/	/
O=C(COC(=O)c1cc([N+](=O)[O-])ccc1NCCO)Nc1cccnc1Cl	/	-14	/	2	/	/	/
CCC(=O)NC(/C=C/c1ccccc1)c1cc([N+](=O)[O-])c2cccnc2c1O (configuration not stated)	-3	151*	41	64*	-94	19	/
COc1ccc(-n2nc3c(N4CCC(C(=O)NC5CCCCC5)CC4)nnc(C)c3c2C)cc1	15	5	1	97*	36	22	76*
O=C(N/N=C/c1cc(Br)ccc1O)c1cccc(N2CCCC2=O)c1	-5	36	27	54*	68*	65*	31
CC(Oc1ccccc1)C(=O)N1CCN(c2ccc(N3CCCCC3)nn2)CC1 (configuration not stated)	8	-5	-18	-14	3	/	/
CCOC(=O)c1sc(N(Cc2ccccc2)C(=O)CCl)nc1C	-4	9	-4	65*	-6	11	/
Cc1cc(C)c2c(N)c(C(=O)c3ccc(Cl)cc3)sc2n1	45	34	-3	-15	-56	/	/
Cc1ccn2c(NCc3ccccc3)c(-c3cccc(SC4CCCCC4)c3)nc2c1	/	99*	/	58*	/	-2	/
Cc1ccc(-n2nnnc2-c2cccc(C)c2)cc1	-4	-6	-8	11	4	/	/
CC(=O)c1ccc(OCCCC(=O)NC2CCCc3ccccc32)cc1 (configuration not stated)	15	6	5	-10	4	/	/
CCOc1cccc(-c2c(C(=O)N/N=C(\C)c3ccncc3)nnn2-c2nonc2N)c1	23	-13	-7	27	25	/	/
Cc1cccc2c(N)c3c(nc12)N(C)CC3	8	-12	1	-10	-27	/	/
Cc1cc(=O)n(C)c(=O)n1CCCCCCOc1cccc([N+](=O)[O-])c1	7	-17	-2	29	42	/	/
CC1CN=C(N(C(=O)Nc2ccccc2)c2ccc(F)cc2)S1 (configuration not stated)	10	9	3	3	-7	/	/
Cc1ccc2nsnc2c1S(=O)(=O)N(Cc1cc2cccc(C)c2[nH]c1=O)CC1CCCO1 (configuration not stated)	16	6	2	57*	-18	47*	85*
COc1ccc(C[C@H]2CN3C(=NC[C@H]3Cc3ccccc3)N2CCNC(=O)CCC2CCCCC2)cc1	7	30	-1	37	-6	/	/
Cc1cnc(NC(=O)c2ccc3c(c2)OCCO3)s1	/	/	/	74*	/	80*	29
CCCCn1nnnc1SCC(=O)NNC(=O)c1ccco1	-3	-20	-4	11	-31	/	/
CS(=O)(=O)c1sc(C#N)c2c1C(=O)CC(c1ccccc1)C2 (configuration not stated)	39	110*	3	99*	81*	100*	2
O=C(C1CCCN(S(=O)(=O)c2ccc(Br)cc2)C1)N1CCN(Cc2ccccc2)CC1 (configuration not stated)	17	16	-3	27	45	/	/
Cc1ccc(NC(=S)N/N=C/c2ccc(Cl)c([N+](=O)[O-])c2)cc1	3	-6	6	41	-40	/	/
CCOC(=O)N1CCC(NC(=O)c2cc(COc3c(C)cccc3C)on2)CC1	-24	-7	2	16	-4	/	/
CN1CCN(CCCNC(=O)c2cc3c(-c4ccc(Cl)cc4)nn(C)c3s2)CC1	32	/	-1	68*	-25	31	/
SMILES	T cruzi repl	CSC inhib	SKKanGAS inh	Mdm2 MdmX PPI	aSyn 5UTR inh	Mdm2-MdmX conf	Full FLuc ctr
CCOc1ccc(NC(=O)CN(C)C(=O)c2cc(-c3ccc(OC)cc3)nc3ccccc23)cc1OCC	12	-8	47	71*	-29	46*	75*
C=C(CCC(=O)c1ccccc1)C(=O)c1ccccc1	-43	48	-14	/	-23	/	/
CN(CC(=O)Nc1cccc(F)c1)C(=O)c1ccccc1Sc1ccccc1C#N	/	-7	/	13	/	/	/
CC(C)Cn1c(=O)c(C(=O)Nc2ccncc2)c(O)c2ccccc21	45	135*	96*	69*	66*	51*	38*
CC1(C)CC[C@]2(C(=O)O)[C@H](O)C[C@]3(C)C(=CCC4[C@@]5(C)C[C@H](O)[C@H](O)[C@@](C)(CO)C5CC[C@]43C)[C@@H]2C1 (some centres not stated)	-4	-4	-6	1	17	/	/
CC(=O)N1CCN(c2ccccc2NC(=O)COc2cc(C)ccc2C(C)C)CC1	/	1	7	8	/	/	/
O=C(OCc1ccccn1)c1ccc(COc2ccc3ccccc3c2)o1	-9	7	1	-92	-104	/	/
CCOC(=O)c1c(-c2ccc(OC)cc2)csc1NC(=O)COc1ccc2c(C)cc(=O)oc2c1	-18	12	5	61*	43	14	/
Cc1ccc(Nc2nc(-c3c(C)nc4ncccn34)cs2)cc1	-44	62	-4	74*	84*	84*	73*
Cc1[nH]c(=O)[nH]c(=O)c1S(=O)(=O)N1CCCC(C(=O)NCCC2=CCCCC2)C1 (configuration not stated)	1	-15	7	6	-24	/	/
CC(=O)N1CCN(c2nc(CC(C)C)c3c(c2C#N)CCC3)CC1	11	18	-1	12	24	/	/
COC(=O)c1ccc(NC(=S)NC(=O)c2cc(-c3ccccc3)nc3ccccc23)cc1	12	/	8	14	-1	/	/
COC(=O)/C(=C\Nc1ccc(Cl)c2ccccc12)c1ncc(C(F)(F)F)cc1Cl	7	-2	1	59*	-27	4	/
S=C1SCN(Cc2cccnc2)CN1Cc1cccnc1	-6	55	-1	79*	-86	77*	56*
CC(=C/c1ccccc1)/C=N/n1c(-c2ccncc2)n[nH]c1=S	-15	-28	30	74*	0	78*	53*
COc1ccc(NC(=O)N(C)C[C@H]2Oc3c(NC(=O)Nc4ccc(C(F)(F)F)cc4)cccc3C(=O)N([C@H](C)CO)C[C@@H]2C)cc1	/	/	/	60*	/	43*	69*
COc1cc(C(=O)NCC(=O)N/N=C/c2ccc(-c3cccc([N+](=O)[O-])c3)o2)cc(OC)c1OC	9	2	4	39	23	/	/
COc1ccc(C(=O)c2ccc(Cl)c([N+](=O)[O-])c2)cc1	-16	38	2	70*	39	70*	111*
CO/N=C/C(=N\Nc1ccc(OC)cc1)C(=O)c1ccc(OC)cc1	45	39	-4	55*	-71	52*	100*
C[C@@H](NC(=O)c1[nH]cnc1C(=O)Nc1ccc(Cl)cc1)c1ccccc1	/	48	/	60*	/	45*	62*
CSC1=N/C(=C\c2ccccc2)C(=O)N1C	-2	3	-2	-8	-46	/	/
CC(=O)c1c(C)[nH]c(C(=O)OCc2nnc(-c3ccc([N+](=O)[O-])cc3)o2)c1C	/	3	/	53*	/	26	/

Compound activity deposited in PubChem BioAssay by several laboratories.
